According to BindingDB's records for doi:10.1021/np1002065 (The Ohio State University, 2010):

Key:
[1] = target: T1, Nuclear factor NF-kappa-B p105 subunit (Homo sapiens, UniProt P19838); assay: Inhibition of NFkappa p50 isolated from nuclear extract of human HeLa cells assessed as blockade of binding to biotinylated consesus sequence by chemiluminescence assay
T1 sequence (P19838 whole entry): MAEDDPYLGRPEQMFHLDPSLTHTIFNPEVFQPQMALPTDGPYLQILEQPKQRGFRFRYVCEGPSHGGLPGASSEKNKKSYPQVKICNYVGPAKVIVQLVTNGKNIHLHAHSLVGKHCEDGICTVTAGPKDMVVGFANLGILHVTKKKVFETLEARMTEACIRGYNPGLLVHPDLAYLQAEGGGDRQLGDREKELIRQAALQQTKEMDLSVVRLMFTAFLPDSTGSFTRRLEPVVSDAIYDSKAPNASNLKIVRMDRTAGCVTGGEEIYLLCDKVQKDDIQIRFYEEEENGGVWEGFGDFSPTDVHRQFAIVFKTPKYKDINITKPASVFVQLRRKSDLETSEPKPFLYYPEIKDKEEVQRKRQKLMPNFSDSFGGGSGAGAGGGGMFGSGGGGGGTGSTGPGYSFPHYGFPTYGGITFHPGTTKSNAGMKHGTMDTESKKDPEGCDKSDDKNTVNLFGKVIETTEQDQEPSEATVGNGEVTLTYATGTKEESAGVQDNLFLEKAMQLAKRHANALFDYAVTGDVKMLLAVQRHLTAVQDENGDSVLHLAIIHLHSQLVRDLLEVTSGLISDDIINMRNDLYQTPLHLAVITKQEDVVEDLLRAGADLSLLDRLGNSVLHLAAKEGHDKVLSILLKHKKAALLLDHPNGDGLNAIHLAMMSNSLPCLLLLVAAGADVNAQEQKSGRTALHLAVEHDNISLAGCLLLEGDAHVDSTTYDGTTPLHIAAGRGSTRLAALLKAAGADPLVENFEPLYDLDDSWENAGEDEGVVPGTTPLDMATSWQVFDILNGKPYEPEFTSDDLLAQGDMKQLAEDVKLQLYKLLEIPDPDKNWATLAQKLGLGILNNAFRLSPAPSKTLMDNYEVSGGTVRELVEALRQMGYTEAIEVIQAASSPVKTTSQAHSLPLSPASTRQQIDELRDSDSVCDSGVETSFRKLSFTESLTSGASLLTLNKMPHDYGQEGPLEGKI
Summary of the method: (§1)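 ELISA-format transcription factor assay. HeLa nuclear extract was treated with samples, and activated p50 or p65 bound to a biotinylated consensus sequence was detected by chemiluminescence on a plate reader. IC50 reported in μM.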

Transcription factor p65 = Transcription factor p65 (Human, UniProt Q04206); assay: Inhibition of NFkappa p65 isolated from nuclear extract of human HeLa cells assessed as blockade of binding to biotinylated consesus sequence by chemiluminescence assay; summary of the method: as §1
Chain of Transcription factor p65 (Q04206 whole entry): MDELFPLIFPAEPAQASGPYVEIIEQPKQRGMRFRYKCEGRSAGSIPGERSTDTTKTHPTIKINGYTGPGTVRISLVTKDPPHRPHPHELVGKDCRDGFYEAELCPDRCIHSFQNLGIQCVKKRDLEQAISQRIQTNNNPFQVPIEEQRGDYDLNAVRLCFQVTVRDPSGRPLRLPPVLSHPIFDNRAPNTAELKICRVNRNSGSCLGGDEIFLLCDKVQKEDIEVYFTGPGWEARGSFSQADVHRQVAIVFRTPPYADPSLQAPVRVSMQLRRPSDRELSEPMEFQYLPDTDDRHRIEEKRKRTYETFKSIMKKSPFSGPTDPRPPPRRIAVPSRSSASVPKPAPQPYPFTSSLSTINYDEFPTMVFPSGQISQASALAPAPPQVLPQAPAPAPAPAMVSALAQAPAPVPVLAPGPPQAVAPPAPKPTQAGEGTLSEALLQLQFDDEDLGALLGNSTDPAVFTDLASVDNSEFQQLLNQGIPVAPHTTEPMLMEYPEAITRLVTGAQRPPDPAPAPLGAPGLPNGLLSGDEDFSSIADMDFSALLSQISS

IC50 [1] [µM]	IC50 (Transcription factor p65) [µM]	Compound
> 10	> 10	C=C(C)[C@H]1Cc2c(oc3cc(O)c(CC=C(C)C)c(=O)c-3c2O)C2=C1C(=O)C(=O)C(CC=C(C)C)C2=O (stereo partly specified) [Artonin O]
3.7	2.3	C=C(C)[C@H]1Cc2c(oc3c4c(cc(=O)c-3c2O)OC(C)(C)C=C4)-c2c(O)cc(O)c(O)c21 [artobiloxanthone]

Compound	IC50 [1] [µM]	IC50 (Transcription factor p65) [µM]
CC1(C)C=Cc2cc3c(cc2O1)Oc1cc(O)ccc1C(=O)C3 [Artoristilbene]	> 10	> 10
